Activity calls are given as the source filed them. The rule behind the calls is not given here.
Experiments:
Mus musculus [1] = species on record: Mus musculus; assay: Inhibition of BMPR1-mediated Smad-1 phosphorylation in BMP7-stimulated mouse PASMC at 4 uM treated 30 mins before BMP7 challenge measured after 30 mins by immunoblot analysis
In short: (§1)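 Wild-type mouse PASMCs were kept in RPMI with 0.5% FCS for 24 h. They were preincubated with compound or vehicle for 30 min, then stimulated for 30 min with recombinant BMP2, BMP4, BMP6 or BMP7 at 10 ng ml−1. Lysates in SDS buffer were immunoblotted with anti-phospho-SMAD1/5/8. Total SMAD1 and α-tubulin served as loading controls, and bands were quantified by phosphorimager.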

Danio rerio [2] = species on record: Danio rerio; assay: Inhibition of BMPR1 in zebrafish assessed as penetrance of moderate embryonic axis dorsalization at 0.5 uM treated at 3 hrs post-fertilization measured at 48 hrs; parameters: scale not given: the % may be the effect or the level left
In short: (§2)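 Compound added at the stated times and concentrations. Gross morphology scored visually at up to 48 h.p.f. for dorsalization of the embryonic axis.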

Mus musculus [3] = species on record: Mus musculus; assay: Inhibition of BMPR1-mediated Smad-8 phosphorylation in BMP7-stimulated mouse PASMC at 4 uM treated 30 mins before BMP7 challenge measured after 30 mins by immunoblot analysis; in short: as §1
Danio rerio [4] = species on record: Danio rerio; assay: Inhibition of BMPR1 in zebrafish assessed as penetrance of normal embryonic axis dorsalization at 0.5 uM treated at 3 hrs post-fertilization measured at 48 hrs; parameters: scale not given: the % may be the effect or the level left
Danio rerio [5] = species on record: Danio rerio; assay: Inhibition of BMPR1 in zebrafish assessed as increase in myod expression at 10 uM treated at 12 hrs post-fertilization measured at 48 hrs
Danio rerio [6] = species on record: Danio rerio; assay: Inhibition of BMPR1 in zebrafish assessed as penetrance of normal embryonic axis dorsalization at 10 uM treated continuously from 6 hrs post-fertilization measured at 48 hrs; parameters: scale not given: the % may be the effect or the level left
Danio rerio [7] = species on record: Danio rerio; assay: Inhibition of BMPR1 in zebrafish assessed as penetrance of moderate embryonic axis dorsalization at 2 uM treated at 3 hrs post-fertilization measured at 48 hrs; parameters: scale not given: the % may be the effect or the level left
[8] = (§3) Inhibition of BMPR1-mediated Smad-1 phosphorylation in BMP4-stimulated mouse PASMC treated 30 mins before BMP4 challenge measured after 30 mins by immunoblot analysis
In short: (§4)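 Mouse PASMCs were held 24 h in 0.5% FCS RPMI, preincubated 30 min with a dose range of compound, then stimulated 30 min with BMP4. Phospho-SMAD1/5/8 and phospho-p38 were detected by immunoblot and quantitated by phosphorimager (RLU). IC50 was derived from a Hill plot of phospho-SMAD1/5/8 inhibition.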

Mus musculus [9] = species on record: Mus musculus; assay: as §3; in short: as §4
Danio rerio [10] = species on record: Danio rerio; assay: Inhibition of BMPR1 in zebrafish assessed as penetrance of mild embryonic axis dorsalization at 10 uM treated continuously from 4 hrs post-fertilization measured after 48 hrs; parameters: scale not given: the % may be the effect or the level left; in short: as §2
Mus musculus [11] = species on record: Mus musculus; assay: Inhibition of BMPR1-mediated Smad-5 phosphorylation in BMP7-stimulated mouse PASMC at 4 uM treated 30 mins before BMP7 challenge measured after 30 mins by immunoblot analysis; in short: as §1
Mus musculus [12] = species on record: Mus musculus; assay: Inhibition of BMPR1-mediated Smad-5 phosphorylation in BMP2-stimulated mouse PASMC at 4 uM treated 30 mins before BMP2 challenge measured after 30 mins by immunoblot analysis; in short: as §1
Danio rerio [13] = species on record: Danio rerio; assay: Inhibition of BMPR1 in zebrafish assessed as penetrance of mild embryonic axis dorsalization at 10 uM treated continuously from 2 hrs post-fertilization measured after 48 hrs; parameters: scale not given: the % may be the effect or the level left; in short: as §2
Danio rerio [14] = species on record: Danio rerio; assay: Inhibition of BMPR1 in zebrafish assessed as penetrance of mild embryonic axis dorsalization at 10 uM treated at 2 to 6 hrs post-fertilization measured at 48 hrs; parameters: scale not given: the % may be the effect or the level left; in short: as §2
Danio rerio [15] = species on record: Danio rerio; assay: Inhibition of BMPR1 in zebrafish assessed as penetrance of normal embryonic axis dorsalization at 1 uM treated at 3 hrs post-fertilization measured at 48 hrs; parameters: scale not given: the % may be the effect or the level left
Danio rerio [16] = species on record: Danio rerio; assay: Inhibition of BMPR1 in zebrafish assessed as penetrance of mild embryonic axis dorsalization at 0.2 uM treated at 3 hrs post-fertilization measured at 48 hrs; parameters: scale not given: the % may be the effect or the level left; in short: as §2
Danio rerio [17] = species on record: Danio rerio; assay: Inhibition of BMPR1 in zebrafish assessed as severity of embryonic axis dorsalization at 0.2 uM treated at 3 hrs post-fertilization measured at 48 hrs; parameters: scale not given: the % may be the effect or the level left
Danio rerio [18] = species on record: Danio rerio; assay: Inhibition of BMPR1 in zebrafish assessed as penetrance of moderate embryonic axis dorsalization at 7.5 uM treated at 3 hrs post-fertilization measured at 48 hrs; parameters: scale not given: the % may be the effect or the level left
Danio rerio [19] = species on record: Danio rerio; assay: Inhibition of BMPR1 in zebrafish assessed as penetrance of moderate embryonic axis dorsalization at 0.2 uM treated at 3 hrs post-fertilization measured at 48 hrs; parameters: scale not given: the % may be the effect or the level left; in short: as §2
Danio rerio [20] = species on record: Danio rerio; assay: Inhibition of BMPR1 in zebrafish assessed as severity of embryonic axis dorsalization at 7.5 uM treated at 3 hrs post-fertilization measured at 48 hrs; parameters: scale not given: the % may be the effect or the level left
Danio rerio [21] = species on record: Danio rerio; assay: Inhibition of BMPR1 in zebrafish assessed as penetrance of mild embryonic axis dorsalization at 5 uM treated at 3 hrs post-fertilization measured at 48 hrs; parameters: scale not given: the % may be the effect or the level left; in short: as §2
Mus musculus [22] = species on record: Mus musculus; assay: Inhibition of ALK6-mediated Id1 promoter activity in BMPR2 deficient mouse PASMC at 10 uM by immunoblot analysis
In short: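 BMPR-II–deficient mouse PASMCs at 50% confluence co-transfected with Id1 promoter firefly luciferase (BRE-Luc, 0.3 µg), caALK2, caALK3 or caALK6 (0.6 µg), and pRL-TK Renilla (0.2 µg). Compound (4–10 µM) or vehicle added 1 h after transfection. Activity read as firefly/Renilla ratio by dual luciferase assay; n = 3, mean ± s.d.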

Hep 3B2 = assay: Inhibition of BMPR1-mediated Id1 mRNA expression in IL6-stimulated human Hep3B cells at 10 uM treated 30 mins before IL6 challenge measured after 6 hrs by qRT-PCR analysis; assay type: cell-based
In short: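 Hep3B cells were grown in α-MEM with 10% FBS, then incubated 6 h in α-MEM with 1% fetal calf serum, with or without dorsomorphin and human IL-6 (100 ng ml−1). RNA was Trizol-extracted. Id1 mRNA was measured by qRT-PCR, normalized to 18S rRNA or β-actin mRNA. Triplicate measurements, mean ± s.d.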

Danio rerio [23] = species on record: Danio rerio; assay: Inhibition of BMPR1 in zebrafish assessed as increase in egr2b expression at 10 uM treated at 12 hrs post-fertilization measured at 48 hrs
C2C12 = assay: Cytotoxicity against mouse C2C12 cells at 4 uM by Cell Titer Glo assay; assay type: cell-based; conditions: c2c12, 4 µM
In short: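 C2C12 cells seeded at 2,000 cells/well in DMEM with 2% FBS and treated in quadruplicate with BMP ligands plus compound or vehicle. Viability measured by Cell-titer Glo after 5 d culture, using replicate wells treated identically to those for alkaline phosphatase.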

Mus musculus [24] = species on record: Mus musculus; assay: Inhibition of BMPR1-mediated Smad-8 phosphorylation in BMP2-stimulated mouse PASMC at 4 uM treated 30 mins before BMP2 challenge measured after 30 mins by immunoblot analysis; in short: as §1
Danio rerio [25] = species on record: Danio rerio; assay: Inhibition of BMPR1 in zebrafish assessed as penetrance of moderate embryonic axis dorsalization at 10 uM treated continuously from 6 hrs post-fertilization measured at 48 hrs; parameters: scale not given: the % may be the effect or the level left; in short: as §2
Mus musculus [26] = species on record: Mus musculus; assay: Inhibition of BMPR1-mediated Smad-5 phosphorylation in BMP7-stimulated mouse BMPR2 deficient PASMC at 4 uM treated 30 mins before BMP7 challenge measured after 30 mins by immunoblot analysis
Danio rerio [27] = species on record: Danio rerio; assay: Inhibition of BMPR1 in zebrafish assessed as severity of embryonic axis dorsalization at 10 uM treated continuously from 8 hrs post-fertilization measured at 48 hrs; parameters: scale not given: the % may be the effect or the level left

## c1cc(-c2cnn3cc(-c4ccc(OCCN5CCCCC5)cc4)cnc23)ccn1 [DORSOMORPHIN]
Mus musculus [1]
  inhibition: Active
Danio rerio [2]
  Activity: 0%
Mus musculus [3]
  inhibition: Active
Danio rerio [4]
  Activity: 100%
Danio rerio [5]
  Activity: Active
Danio rerio [6]
  Activity: 0%
Danio rerio [7]
  Activity: 0%
[8]
  IC50: 470 nM
Mus musculus [9]
  inhibition: Dose-dependent effect
Danio rerio [10]
  Activity: 0%
Mus musculus [11]
  inhibition: Active
Mus musculus [12]
  inhibition: Active
Danio rerio [13]
  Activity: 0%
Danio rerio [14]
  Activity: 17%
Danio rerio [15]
  Activity: 100%
Danio rerio [16]
  Activity: 0%
Danio rerio [17]
  Activity: 0%
Danio rerio [18]
  Activity: 42%
Danio rerio [19]
  Activity: 0%
Danio rerio [20]
  Activity: 100%
Danio rerio [21]
  Activity: 19%
Mus musculus [22]
  inhibition: Dose-dependent effect
Hep 3B2
  inhibition: Active
Danio rerio [23]
  Activity: Active
C2C12
  Activity: Non-toxic
Mus musculus [24]
  inhibition: Active
Danio rerio [25]
  Activity: 78%
Mus musculus [26]
  inhibition: Active
Danio rerio [27]
  Activity: 0%
